Compound activity: PubChem BioAssay, several laboratories
Apaf1 inhib – inhibitors of human Apaf-1 apoptosome. AID 489030. reconstituted apoptosome caspase-3 activity, DEVD-Rh110 fluorescence. inhibition, % at 20 µM. 330,000 compounds, 0.71% hits. O14727; active = inhibition of at least 40% at 20 µM;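 note: plate controls were DMSO wells for no effect and DEVD-CHO caspase inhibitor wells for full effect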
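Material: reconstituted apoptosome with Apaf-1, cytochrome c, caspase-9, procaspase-3, dATP; medium: pH 7.5 Hepes buffer with CHAPS, BSA, DTT; also added: cytochrome c and DEVD-Rh110 substrate; timing: 30 min plus 50 min, RT; signal: Rh110 fluorescence intensity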
MEKK3 PB1 HTS – MEKK3-MEK5 PB1 interaction, increase or decrease | bead-based flow cytometry, Alexa488-MEK5 binding to MEKK3; actives lie on both sides; 0 = blocked by unlabeled MEK5, 100 = vehicle | 290,000 compounds, 1.4% hits | binding response (% of control), % at 10 µM | Q99759 | AID 1529;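 active = binding response more than 3 SD above or below the average of its plate-row segment, actives on both sides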;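 note: Alexa488 bead fluorescence after subtracting the streptavidin-only scavenger bead signal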
Target sequence (Q99759 whole entry, looked up): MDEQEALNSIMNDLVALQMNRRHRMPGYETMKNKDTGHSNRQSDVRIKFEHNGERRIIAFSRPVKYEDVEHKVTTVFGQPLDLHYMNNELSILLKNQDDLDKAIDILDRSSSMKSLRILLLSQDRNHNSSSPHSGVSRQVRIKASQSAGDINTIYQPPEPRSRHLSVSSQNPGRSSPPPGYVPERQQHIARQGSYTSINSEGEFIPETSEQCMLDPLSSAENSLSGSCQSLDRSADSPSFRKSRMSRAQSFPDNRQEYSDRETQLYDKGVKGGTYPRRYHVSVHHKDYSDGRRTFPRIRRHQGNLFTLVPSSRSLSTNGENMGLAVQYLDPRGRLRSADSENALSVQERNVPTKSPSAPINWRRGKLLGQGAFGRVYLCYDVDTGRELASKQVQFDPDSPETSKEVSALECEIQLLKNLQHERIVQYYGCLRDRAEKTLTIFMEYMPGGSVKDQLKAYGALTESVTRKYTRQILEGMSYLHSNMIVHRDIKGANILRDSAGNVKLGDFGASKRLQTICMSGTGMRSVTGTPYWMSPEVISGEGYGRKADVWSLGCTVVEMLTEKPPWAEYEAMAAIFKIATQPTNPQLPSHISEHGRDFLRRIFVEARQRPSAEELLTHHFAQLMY
UBC13 inh – human UBC13 polyubiquitination inhibition | inhibition, % at 20 µM | P61088 | 330,000 compounds, 0.47% hits | AID 485273 | UBC13 polyubiquitin chain formation, TR-FRET; in the data active = inhibition above about 45%, passing the limit was not always enough
MEKK2wt PB1 HTS – raises or lowers MEK5 binding to wildtype human MEKK2 PB1 domain | Q9Y2U5 | bead flow cytometry, Alexa488-MEK5 binding to MEKK2 WT; actives lie on both sides | binding response (% of control), % at 10 µM | 290,000 compounds, 1.1% hits | AID 1531; in the data active = binding response below about 67% or above about 130%
MEKK2 mut-MEK5 – signal of MEK5 binding to mutant human MEKK2 PB1 domain; 290,000 compounds, 0.35% hits; percent response, % at 10 µM; bead flow cytometry, Alexa488-MEK5 binding to MEKK2 mutant; AID 1530; in the data active = percent response above about 24%, passing the limit was not always enough
Apaf-1 inh conf – Apaf-1 inhibition, single-dose confirmed. shares compounds with Apaf1 inhib. reconstituted apoptosome, caspase-3 DEVD-Rh110 fluorescence. inhibition, % at 20 µM. 1,800 compounds, 25% hits;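 active = mean inhibition of at least 40% at 20 µM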;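 note: plate controls were DMSO wells for no effect and DEVD-CHO caspase inhibitor control wells for full effect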
Rh110 interf inh – counter-screen for Apaf-1 inhibitors: fluorescence interference | activation (fluorescence interference), % at 20 µM | shares compounds with Apaf1 inhib | 1,800 tested, under 10 active | Rh110 fluorescence interference, quenched caspase reaction;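 active = signal rise of 40% or more at 20 µM, treated as a fluorescence artifact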
Fluor interf inh – Apaf-1 inhibitor counter-screen fluorescence artifact. 460 tested, under 10 active. shares compounds with Apaf1 inhib. IC50, µM. fluorescence interference counterscreen, Apaf-1 assay format. AID 588538; call rule not given here
Starred values were filed as active, the others as inactive; ? = inconclusive; / = no result given. Hits are enriched below; roughly 2.9% of the tested compounds scored in any of these assays.

SMILES	Apaf1 inhib	MEKK3 PB1 HTS	UBC13 inh	MEKK2wt PB1 HTS	MEKK2 mut-MEK5	Apaf-1 inh conf	Rh110 interf inh	others
CCOC(=O)c1c(NC(=O)Cn2cnc([N+](=O)[O-])n2)sc(C)c1C	10	102	20	101	-4	/	/
COc1cc2sc3cc(NCC[C@@H]4CCCN4C)ccc3c(=O)c2cc1OC	55*	/	45	/	/	23	14
CC(C)Cc1nnc(NC(=O)CCC(=O)N2CCN(Cc3ccc(Cl)cc3)CC2)s1	12	99	10	100	2	/	/
COCCNC(=O)c1c(N)n(-c2cccc(C)c2)c2nc3ccccc3nc12	37	105	-9	103	3	/	/
CCCc1nc2nc(C)c(NS(=O)(=O)c3ccc(C4CCCCC4)cc3)c(=O)n2[nH]1	10	102	3	98	0	/	/
C#CCOCCOCCOCCNc1nc(N2CCOCC2)nc(N2CCN(C(=O)CCCCCCCCCCNC(=O)Cn3cc(CCCCCN)nn3)CC2)n1	26	/	28	/	/	/	/
O=C(Nc1ccc(N2CCCC2)cc1)C(Cl)c1ccccc1 (centres undefined)	65*	99	-8	94	-1	26	3
COC(=O)c1ccc(CNC(=O)C(NC(=O)c2ccco2)C(C)C)cc1 (centres undefined)	0	98	7	99	0	/	/
CC(=O)Nc1ccc(OC(=O)c2ccc(Br)c([N+](=O)[O-])c2)cc1	-9	86	4	93	-7	/	/
Cc1ccc2oc(Nc3nc(-c4ccccc4)cc(=O)[nH]3)nc2c1	-6	104	5	97	-4	/	/
CCc1ncc(CN2CCC(C(=O)Nc3cccc(-c4cscn4)c3)CC2)cn1	5	102	0	101	-4	/	/
N#CC1=C2SCN(Cc3ccccc3)CN2C(=O)CC1c1cccs1 (centres undefined)	78*	103	-16	104	8	17	-8
CN(C)CCCNc1cc(O)c2ncccc2c1	77*	/	?	/	/	55*	3	Fluor interf inh=>100
CCN(CC)CCN(C(=O)c1ccc2c(c1)CCCC2)c1nc2ccc(OC)cc2s1	61*	106	4	130	18	19	7
Cc1ccc(NC(=S)Nc2cccc3cnccc23)cc1C	53*	94	-48	94	-2	23	11
Cc1cc2cc(C(c3nnnn3Cc3ccco3)N3CCc4ccccc4C3)c(=O)[nH]c2cc1C (centres undefined)	41*	104	-7	94	3	24	10
Cc1ccc(C(=O)N/C(=C\c2cn(C)c3ccccc23)C(=O)NCCCN2CCOCC2)cc1	-3	96	-2	100	-1	/	/
CCN(CC(=O)NCc1cccs1)C(=O)CCCOc1ccc(C(C)(C)C)cc1	42*	/	10	/	/	34	11
O=S(=O)(c1cccc(F)c1)N1CCN(Cc2cc3c(cc2Br)OCCO3)CC1	7	/	6	/	/	/	/
COC(=O)C(=N/Nc1ccccc1C(=O)OC)/C(C)=N/O	-20	101	-11	93	-5	/	/
O=C(CCS(=O)(=O)c1ccc(Br)cc1)Nc1ccc(Br)cc1F	2	91	-6	92	-3	/	/
O=S(=O)(NCC1COc2ccccc2O1)c1ccc2ccccc2c1 (centres undefined)	11	104	-1	104	-1	/	/
CC1CCN(C(=O)COC(=O)Cc2c[nH]c3ccccc23)CC1	13	97	1	97	4	/	/
CCN1CCN(Cc2ccc(C(=O)Nc3ccc(C)c(NCc4cnc(NC(=O)OC)cn4)c3)cc2C(F)(F)F)CC1	4	105	19	123	6	/	/
O=C1CCNc2cc3ccccc3cc21	62*	98	-40	94	0	20	11
SMILES	Apaf1 inhib	MEKK3 PB1 HTS	UBC13 inh	MEKK2wt PB1 HTS	MEKK2 mut-MEK5	Apaf-1 inh conf	Rh110 interf inh	others
CCOc1cc(NCc2ccccc2)c2ncn(C(C)C)c2c1	42*	/	20	/	/	54*	7	Fluor interf inh=>100
N#Cc1c(N)n(CCOC(=O)c2cccc(Br)c2)c2nc3ccccc3nc12	46*	103	-17	100	1	20	11
Cc1ccc(NC(=S)Nc2cccc3cnccc23)cc1	96*	78	-50	74	-10	20	-1
NC(=O)c1[nH]cnc1N	-10	101	0	104	7	/	/
CCOc1cccc(-c2cc(=O)[nH][nH]2)c1	44*	82	-14	92	-7	9	4
COc1cc(OC)cc(C(=O)N[C@H](C(=O)Nc2cc(F)ccc2C)C(C)C)c1	10	101	9	102	-1	/	/
CC(=O)Nc1cccc(NC(=S)Nc2cccc(Cl)c2C)c1	-8	81	-2	90	-9	/	/
Oc1ccc(NCc2ccccc2OCc2ccccc2)cc1	90*	97	5	92	-1	18	6
NS(=O)(=O)c1ccc(CNC(=O)c2cc(-c3cccnc3)nc3ccc(Br)cc23)cc1	11	103	-38	112	7	/	/
COC(=O)c1ccccc1-c1ccc(/C=C2\C(=O)N(c3ccccc3)N=C2c2ccccc2)o1	62*	87	-41	84	-9	13	9
CN1CCN(c2ccc(S(=O)(=O)N3CCCCC3)cc2NC(=O)/C=C/c2ccc(Cl)c([N+](=O)[O-])c2)CC1	51*	/	18	/	/	15	13
C[C@H](CO)N1C[C@H](C)[C@@H](CN(C)Cc2ccc(Cl)c(Cl)c2)Oc2c(NC(=O)CCC(F)(F)F)cccc2C1=O	46*	/	7	/	/	23	17
Clc1ccc(OCCSc2nnnn2C2CCCCC2)cc1	65*	99	0	99	5	12	1
Cc1ccccc1NC(=S)Nc1cccc2cnccc12	91*	79	-30	84	-5	9	1
N#Cc1c(N)n(CCc2ccc(F)cc2)c2nc3ccccc3nc12	82*	106	-12	99	5	19	10
COc1ccc(Nc2ccc(OC)cc2)cc1	80*	97	-52	100	0	-6	0
S=C(Nc1ccc(N2CCOCC2)cc1)Nc1ccc2nc(-c3ccco3)c(-c3ccco3)nc2c1	41*	/	32	/	/	26	9
CCC(=O)NS(=O)(=O)c1ccc(-c2c(-c3ccccc3)noc2C)cc1	/	102	/	106	2	/	/
